# Test system: MS2 coat protein
# Experiment: apparent Kd, MS2 coat protein; higher = weaker binding; RNA-MaP array; FMN 200 µM where present
# Procedure, shortened: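 Designs on Illumina sequencing-chip clusters, transcribed by stalled E. coli RNA polymerase, were exposed to SNAP-549-labelled MS2 coat protein in doubling steps from 0.7 or 1.5 nM up to 3 µM, without and then with constant ligand. The buffer held 100 mM Tris-HCl pH 7.5, 80 mM KCl, 4 mM MgCl2, BSA, DTT, yeast tRNA and Tween-20. Apparent Kd values are medians of filtered per-cluster binding-curve fits to green signal normalised to red-channel RNA signal and control-cluster median Fmax.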
# [1] = designed as: OFF switch for flavin mononucleotide, no ligand
# [2] = ligand present: flavin mononucleotide, designed as: OFF switch for flavin mononucleotide
# [3] = designed as: ON switch for flavin mononucleotide, no ligand
# [4] = ligand present: flavin mononucleotide, designed as: ON switch for flavin mononucleotide
Sequence,apparent Kd [1],apparent Kd [2],apparent Kd [3],apparent Kd [4]
CUUCUGUGAGGAUAUUAGUAGUAAAUAAAUAAAAUUAUUACUGAGAAGGCACAUGAGGAUCACCCAUGUUCCUC,35.1 nM,392 nM,–,–
CUUGUGUGAGGAUAUCAGUAGUAGUACGAUAGUAUUACUGCUGAGAAGGCACAUGAGGAUCACCCAUGUUCUUC,28.1 nM,24.1 nM,–,–
CUUUAGUGAGGAUAUCGGUAGUAAUACAAUAGUAUUACUACUGAGAAGGCACAUGAGGAUCACCCAUGUUCCUC,29.9 nM,233 nM,–,–
CUUUGGUCAGGAUAUGGUGGGCUGGUCGCGCGGCCGGGUGGCCAGAAGGGACAUGAGGAUCACCCAUGUACGGC,35.5 nM,59.7 nM,–,–
CUUUUGGCAGGAUAUGCUUUUUUUGACAUGAGGAUCACCCAUGUGAUGCAGUUUGGGUUUGCAGAAGGGCCUGAGU,98.1 nM,131 nM,–,–
CUUUUGUGAGGAUAUCAGUAGUAAAAAAAUAAAAUUACUACUGAGAAGGCACAUGAGGAUCACCCAUGUUCCUU,26.8 nM,31.6 nM,–,–
CUUUUGUGAGGAUAUCAGUAGUAAAAAAAUAAAAUUACUUCUGAGAAGGCACAUGAGGAUCACCCAUGUUCCUC,39.5 nM,333 nM,–,–
CUUUUGUGAGGAUAUCAGUAGUAAAAAAAUAAAAUUAUUACUGAGAAGGCACAUGAGGAUCACCCAUGUUCCUC,34 nM,196 nM,–,–
CUUUUGUGAGGAUAUUAGUAGUAAAUAAAUAAAAUUACUACUGAGAAGGUACAUGAGGAUCACCCAUGUUCCUC,14.8 nM,19.3 nM,–,–
CUUUUGUGAGGAUAUUAGUAGUAAAUAAAUAAAAUUACUACUUAGAAGGCACAUGAGGAUCACCCAUGUUCCUC,26.9 nM,219 nM,–,–
CUUUUGUGAGGAUAUUAGUAGUAAAUAAUUAAAAUUACUACUGAGAAGGCACAUGAGGAUCACCCAUGUUCCUC,33.2 nM,344 nM,–,–
CUUUUGUGAGGAUAUUAGUAGUAUAUAAAUAAAAUUACUACUGAGAAGGCACAUGAGGAUCACCCAUGUUCCUC,32.7 nM,124 nM,–,–
CUUUUGUGAGGAUAUUCGUCAUAAGGUUGUAAACCUGUGACGAAGAAGGCACAUGAGGAUCACCCAUGUGUCCU,15.7 nM,26.4 nM,–,–
GAAAAGGUAGGAUAUACGAAAACAAAGGGUAGAAACAAAACACAUGAGGAUCACCCAUGUAGAAGGACCAAAAG,36.4 nM,233 nM,–,–
GAACCUAAGUCAGGAUAUGUCUAAGAAAACUGACAUGAGGAUCACCCAUGUGAAUGUAAAGCAUGGCAGAAGGGAUAUGGGUGG,–,–,171 nM,315 nM
GAACGCCUAGGAUAUACAUGAGGAUCACCCAUGUCGCCCAGUCCUGGAGUGACCUCUAGUAGAAGGAGGAAUAA,480 nM,135 nM,–,–
GAACUGAAGCAUAGCUUUAGUCGUACAUGAGGAUCACCCAUGUAGGAUAUGGUAGGCAUAGCUUACUAGAAGGAUAGAGUGAUU,96.5 nM,67.9 nM,–,–
GAAGCACAUGAGGAUCACCCAUGUAAGGAUAUACGUCUGGUCCGGCCGGACCAGUACCGUAGAAGGUACGUAAA,19.1 nM,23 nM,–,–
GAAGCUCUGCAGCGAUUAGCUACAUGAGGAUCACCCAUGUGGGAGGAUAUACGUCGCUCCGCGGAGUAGAAGGCUUACAUGCGG,9.86 nM,21.7 nM,–,–
GAAGUAUCCAAUAACAUGAGGAUCACCCAUGUCAAAAGACGGGAGGAUAUUGAUCUGAAGAAGAUCAAGAAGGCCUGGUGCUAA,–,–,19.2 nM,11.1 nM
GAAGUCUAUUGAGGAUAUCGUUAUCAAAGAUAAUGAGAAGGCAAACAAUCAUGAGGACAUGAGGAUCACCCAUGUUGUGACCAU,–,–,26.6 nM,13.6 nM

Sequence,apparent Kd [1],apparent Kd [2],apparent Kd [3],apparent Kd [4]
GAAGUUUCCUGAGGAUAUACAUGAGGAUCACCCAUGUAAUGCUUGACUUCAGUAGAAGGCGGGAAACGAAAUUUCGGUGAUCAG,353 nM,140 nM,–,–
GAAUAAUUGAUCCAAUUUAACUACAUGAGGAUCACCCAUGUGCAGGAUAUCGUAAUAUUUAAUUACGAGAAGGGCAAGAACGGU,366 nM,516 nM,–,–
GAAUAGCGAGGAUAUGCAAUGAAGAUAGUACGAUAUGGCUGACAUGAGGAUCACCCAUGUAGAAGGCGCUGAUC,44.8 nM,40 nM,–,–
GAAUAGGACAGAGGAUAUACGUGCUAGAGAUACUAGCAAAAUUUCCUCACAUGAGGAUCACCCAUGUAGAAGGCUGUCCUAUCG,18.5 nM,394 nM,–,–
GAAUAGUUGAGAGGAUAUGUAUUAUUGUAGGAUACAGAAGGUUUUAACAUGAGGAUCACCCAUGUAGGACUAUAUAUGUGAAUA,–,–,15.2 nM,13.2 nM
GAAUAUUGGAUAAACAUGAGGAUCACCCAUGUAACUAGACAUGAGGAUAUGGAUUCUAAUUGGAUCCAGAAGGUAUCAAUAUUC,–,–,199 nM,227 nM
GAAUGCAGAGGAUAUACGGGACAGCAUCGAAAGAUGCUGAAACAUGAGGAUCACCCAUGUAGAAGGCUGCAGAA,73.2 nM,154 nM,–,–
GACAUGAGGAUCACCCAUGUCCAUGCAAAAGUAGUUGAGACCAGAAGGACCGUGCGGAGUGCAGGGUAGGAUAUGGAGCCCUCA,–,–,28.2 nM,7.34 nM
GACAUGAGGAUCACCCAUGUCCCUCCAGAAGGCUGGCGCGCGAAACCUAUCUCGGUUCCGCGCACAGAGGAUAUGGGCGGUUGG,–,–,181 nM,29.8 nM
GACAUGGUCCAGAAGGGCUAUUUAUUUAAUUAUUAUUUAGAACAGCAUAGCAGGAUAUGGCUAACAUGAGGAUCACCCAUGUUC,–,–,21.5 nM,12.6 nM
GACCGCGAGGAAGGAUAUGGAGCCUUAAAGGCUCCAGAAGGUCCAUAAAGGACAUGAGGAUCACCCAUGUGGUGAGAAGCGGUC,–,–,1720 nM,201 nM
GACGUGUGAGGAUAUCCGAUGCCGGUCCGGAAGGUUCGGGUGGAGAAGGCACAUGAGGAUCACCCAUGUGUAAG,18 nM,26.5 nM,–,–
GACUAGGCAGGAUAUACAUGAGGAUCACCCAUGUGUCUGCGUUGGGCACGUGAACACCGUAGAAGGGCCUUGAC,15.8 nM,35 nM,–,–
GACUGAUUACAGAAGGUGUAAGACAUGAGGAUCACCCAUGUGUAAAAGGGUAUAUUUGAAUAUAACAAGGAUAUGUUUUAAUCA,–,–,75.1 nM,49.3 nM
GACUUGUUAGGAUAUCUUACAUUUGCAUCAUAGUAACCAUUGGAGAAGGGACAUGAGGAUCACCCAUGUUUGGA,31.6 nM,30.1 nM,–,–
GAGAAGAAGUUAGGAUAUUGGAUAGGGACGGAAUAAGAAGGAGCACAUACAUGAGGAUCACCCAUGUUAGAAGAAGAGAUCCUC,545 nM,253 nM,–,–
GAGAAGAAGUUAGGAUAUUGGAUAGGGACGGACUAAGAAGGAGCACAUACAUGAGGAUCACCCAUGUUAGAAGAAGAUCCUCCA,32.3 nM,25.5 nM,–,–
GAGAAGUCAGGAUAUGCUGCUCGUCACUUGCGUGAUGAGUAGCAGAAGGGACAUGAGGAUCACCCAUGUAAAGU,51.7 nM,74.8 nM,–,–
GAGCAGUGUAAAUAAACUCAAAUACAUGAGGAUCACCCAUGUAAGGAUAUGCAGUGGAAUACACUGCAGAAGGUACAUCACUGC,14.3 nM,20.5 nM,–,–
GAGCGAAAGCUCAAUGUCGAUAGCAGAAGGACAUCCAAUAACAUGAAAACAUGAGGAUCACCCAUGUAGGAUAUGCUAUCGACU,5.55 nM,6.55 nM,–,–
GAGCGGGAAACAUGAGGAUCACCCAUGUAAUAAAUCCUCAAGUAGGAUAUGCACACGAGAAGUGUGCAGAAGGGCUACCCGGUC,29.7 nM,46.2 nM,–,–

# Source: the EternaBench riboswitch data
